Screening results deposited in PubChem BioAssay by several laboratories.
Mdm2-MdmX inh – disrupts the human Mdm2-MdmX interaction. 330,000 compounds, 3% hits. O15151+Q00987. SaOS-2 split-luciferase Mdm2/MdmX complementation, luminescence. inhibition, % at 8 µM;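 active = inhibition of at least 50% at 8 µM in the primary screen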
Target sequence (O15151 whole entry, looked up): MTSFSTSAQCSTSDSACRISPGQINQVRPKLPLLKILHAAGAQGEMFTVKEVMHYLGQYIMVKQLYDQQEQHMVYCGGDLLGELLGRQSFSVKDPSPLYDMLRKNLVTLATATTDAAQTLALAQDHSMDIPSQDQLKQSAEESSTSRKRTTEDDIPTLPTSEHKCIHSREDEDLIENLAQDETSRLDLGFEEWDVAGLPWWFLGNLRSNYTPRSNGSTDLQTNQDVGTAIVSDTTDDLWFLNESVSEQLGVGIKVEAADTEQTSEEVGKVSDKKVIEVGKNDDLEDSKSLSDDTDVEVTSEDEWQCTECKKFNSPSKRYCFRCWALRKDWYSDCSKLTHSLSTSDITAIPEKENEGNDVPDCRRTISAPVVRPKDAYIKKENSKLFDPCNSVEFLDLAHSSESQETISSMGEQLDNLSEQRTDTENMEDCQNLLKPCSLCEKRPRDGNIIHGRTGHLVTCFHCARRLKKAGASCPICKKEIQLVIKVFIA
Target sequence (Q00987 whole entry, looked up): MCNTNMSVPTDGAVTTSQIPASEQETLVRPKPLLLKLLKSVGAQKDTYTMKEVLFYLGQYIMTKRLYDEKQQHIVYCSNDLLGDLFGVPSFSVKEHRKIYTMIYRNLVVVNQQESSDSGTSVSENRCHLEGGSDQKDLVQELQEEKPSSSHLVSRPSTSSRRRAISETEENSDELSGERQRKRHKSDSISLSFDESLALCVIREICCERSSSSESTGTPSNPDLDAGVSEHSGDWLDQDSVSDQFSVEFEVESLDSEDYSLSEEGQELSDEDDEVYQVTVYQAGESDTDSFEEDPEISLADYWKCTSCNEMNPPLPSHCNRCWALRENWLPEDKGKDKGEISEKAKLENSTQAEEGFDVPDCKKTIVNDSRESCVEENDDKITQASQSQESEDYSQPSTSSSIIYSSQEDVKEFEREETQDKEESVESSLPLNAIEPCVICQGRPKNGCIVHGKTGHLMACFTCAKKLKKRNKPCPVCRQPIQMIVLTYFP
SKKanGAS inh – SKKanGAS growth inhibition. S. pyogenes SKKanGAS, kanamycin growth, BacTiter-Glo, 6 h. inhibition, % at 7.5 µM. 300,000 compounds, 1.3% hits;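 active = mean replicate score, as percent of positive control median, at least 50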;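 note: strain carries kanamycin resistance gene driven by streptokinase promoter and grows in 40 µg/ml kanamycin; loss of luminescence reflects streptokinase promoter inhibition or plain growth inhibition; 0% = median of DMSO wells and 100% = positive control at its reference dose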
CSC inhib – blocks cancer stem cells | cancer stem cell-like cells viability, luminescence | inhibition, % at 7.5 µM | 300,000 compounds, 1.1% hits; in the data active = inhibition above about 75%; tested in HMLE shEcad cells
Beta cell apopt – blocks beta cell apoptosis; protection from apoptosis, % (test concentration not listed); INS-1E cytokine-induced death, ATP luminescence, 48 h; percent of positive-control rescue, neutral wells zero; 300,000 compounds, 0.8% hits;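 active = Every replicate reaches about 75%, or at least half do and their mean reaches it too, limit read from the data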;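 note: 0% = cytokine-treated negative control wells and 100% = positive control rescue; higher means more ATP so stronger rescue from cytokine killing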
L major viab – inhibitors of Leishmania major promastigote growth. AID 1063. 200,000 compounds, 9% hits. Leishmania major promastigotes, resazurin fluorescence viability. inhibition, % at 10 µM; in the data active = inhibition above about 50%;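 note: promastigotes grown with compound for 44 hours at 28 °C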
T cruzi inh – blocks replication of Trypanosoma cruzi. 300,000 compounds, 1.4% hits. T. cruzi beta-gal in NIH3T3, luminescence, 90 h. inhibition, % (concentration not given with the values);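 active = mean inhibition across valid replicates above about 55%, limit read from the data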;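 note: signal also drops with host cell toxicity which is not excluded here; 0% = plate median of DMSO wells and 100% = zero luminescence signal; higher percent means less beta-gal luminescence so fewer parasites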
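Read-out: Parasite load inhibition, % | Test system: Mouse NIH/3T3 fibroblasts infected with β-gal-expressing T. cruzi Tulahuen C4 | Amount: 5,000 cells/well | Medium: DMEM, 2% fetal bovine serum | Signal: GalScreen β-gal luminescence, detergent lysis, 60 min | Timing: 3 h attach, ≥90 h co-culture | Also added: Tulahuen C4 trypomastigotes, 5000/well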
Mdm2 MdmX conf – confirmation of human Mdm2/MdmX interaction inhibitors | AID 489028 | shares compounds with Mdm2-MdmX inh | inhibition, % at 8 µM | Mdm2-MdmX binding, luminescent assay | 10,000 compounds, 55% hits; in the data active = inhibition above about 40%
Full FLuc ctr – counter-screen for Mdm2/MdmX inhibitors: full-length luciferase; shares compounds with Mdm2-MdmX inh; SaOS-2 full-length luciferase counterscreen, luminescence; inhibition, % at 8 µM; 6,200 compounds, 77% hits;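 active = mean inhibition at 8 µM reaching about 37%, which flags the compound as non-specific, limit read from the data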;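 note: p53-null SaOS-2 cells with luciferase driven by a doxycycline-inducible promoter; compound on cells about two nights before reading with doxycycline added after day one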
* = called active by the depositor; ? = inconclusive; nt = no result given. Sampled rows, rich in hits. Any-hit rate of the full collection: about 9.4%.

SMILES	Mdm2-MdmX inh	SKKanGAS inh	CSC inhib	Beta cell apopt	L major viab	T cruzi inh	Mdm2 MdmX conf	others
Cn1nnnc1SCC(=O)N1CCN(S(=O)(=O)c2ccc(Cl)cc2)CC1	70*	-11	-6	nt	-9	3	-8
C=CCNC(=O)c1cc2c(=O)n3ccccc3nc2s1	6	3	3	9	nt	12	nt
CN(C)S(=O)(=O)c1ccc(NC(=S)NC(=O)c2cccs2)cc1	-7	-7	8	-4	4	-2	nt
COCc1cc(C)nc(SCC(=O)Nc2cccc(C)c2C)c1C#N	14	6	-11	-1	-2	-11	nt
O=C1C(=O)c2ccc(-c3ccccc3)cc2-c2ccccc21	84*	101*	131*	98*	100*	?	100*	Full FLuc ctr=52*
CCCOc1ccc(C(=O)NNC(=S)NC(=O)c2cccs2)cc1	60*	74*	49	41	nt	21	37
CCOc1ccccc1N1CCN(Cc2cnc(-c3ccccc3)[nH]2)CC1	12	-3	-2	1	nt	nt	nt
COC(=O)c1cccc(Nc2c3c(nc4ccccc24)CCC3)c1	64*	-6	nt	nt	nt	17	68*	Full FLuc ctr=63*
COc1cc(OC)cc(C(=O)Nc2c(C)nn(-c3ccccc3)c2C)c1	11	9	-13	1	-6	-18	nt
O=C1c2ccccc2C(=O)C12OC2c1ccc(Cl)cc1 (centres undefined)	81*	-24	15	5	1	-7	-8
COc1ccc(Cn2c(=O)[nH]c3cc(C(=O)NCc4ccc5c(c4)OCO5)ccc3c2=O)cc1	65*	3	0	5	-5	14	29
CCOc1ccc(CN(C)C(=O)CNC(=O)c2cc(OC)c(OC)c(OC)c2)cc1	7	-4	-12	-2	nt	-7	nt
CC(=O)Nc1ccccc1C(=O)C(=O)Nc1ccc(C(=O)NCC2CCCO2)cc1 (centres undefined)	-3	-2	8	2	-1	-9	nt
Cn1nnnc1Sc1ncnc2scc(-c3ccccc3Br)c12	70*	nt	52	-33	nt	nt	67*	Full FLuc ctr=25
O=C(CN1CCN(S(=O)(=O)c2ccc(F)cc2)CC1)NCC1(N2CCOCC2)CCCCC1	17	nt	nt	4	nt	nt	nt
O=C(Nc1cc(Cl)ccc1-n1cncn1)c1ccco1	30	-1	-5	-7	nt	-14	nt
Cc1cc(C(=O)NCCN2CCN(c3cccc(Cl)c3)CC2)n(-c2ccccc2)n1	53*	nt	58	nt	11	nt	59*	Full FLuc ctr=62*
COc1ccc2cc1Oc1ccc(cc1)CC1c3c(cc(OC)c4c3Oc3cc5c(cc3O4)CCNC5C2)CCN1C (centres undefined)	100*	17	-3	nt	nt	66*	100*	Full FLuc ctr=2
COc1ccc(C(=O)Cn2c(C(=O)/C=C/c3ccccc3)nc3ccccc32)cc1	72*	-6	49	21	89*	1	46*	Full FLuc ctr=61*
CCCCN(C(=O)c1cc(S(=O)(=O)N2CCCCCC2)ccc1OC)c1c(N)n(CCC)c(=O)[nH]c1=O	9	5	-17	-1	nt	0	nt
CC/C(=C(\c1ccc(O)cc1)c1ccc(OCCN(C)C)cc1)c1ccccc1	93*	4	52	14	nt	32	38	Full FLuc ctr=61*
CCN1C(=O)c2cccc3c(S(=O)(=O)Nc4ccccn4)ccc1c23	75*	-3	8	-13	2	25	46*	Full FLuc ctr=68*
O=C1CNC(=S)N1C1CCCCCC1	1	1	-18	-4	nt	-1	nt
Cc1cc(C(=O)CN2C(=O)c3ccccc3C2=O)c(C)n1Cc1cccs1	68*	-3	-12	nt	-7	12	67*	Full FLuc ctr=102*
CC(C)(C)c1ccc(C(=O)NC(=S)Nc2sc3c(c2C#N)CCC3)cc1	17	5	64	-8	-2	-13	nt
SMILES	Mdm2-MdmX inh	SKKanGAS inh	CSC inhib	Beta cell apopt	L major viab	T cruzi inh	Mdm2 MdmX conf	others
CNC(=O)NC(=O)COC(=O)c1ccc(-n2c(C)ccc2C)cc1	13	6	15	-4	-4	-1	nt
CC(=O)Oc1ccc(-c2ccc(C(=O)Nc3cccc(S(=O)(=O)N4CCOCC4)c3)cc2)cc1	66*	29	93*	5	15	41	44*	Full FLuc ctr=89*
CCCN(CC(=O)Nc1ccc(F)c(F)c1F)C(=O)c1cc([N+](=O)[O-])ccc1N1CCOCC1	-16	10	-3	-2	nt	3	nt
CN(C)CCCN(C(=O)c1ccc(S(=O)(=O)N2CCCCCC2)cc1)c1nc2c(F)cccc2s1	18	-2	-3	-7	nt	33	nt
COc1ccc([N+](=O)[O-])cc1NC(=O)c1ccccc1SC	-20	5	1	0	-3	-6	nt
CCCCCN1C=CC(=C2C(=O)c3ccccc3C2=O)C=C1	78*	36	55	39	12	16	83*	Full FLuc ctr=21
Cc1ccc(CC(=O)NCc2ccc(F)cc2)cc1	58*	-2	-17	-4	-5	-65	48*	Full FLuc ctr=59*
C#CC[N+](C)(C)CCCCCCCCC	51*	3	42	0	-4	5	49*	Full FLuc ctr=74*
Cc1nn(CC(=O)NCc2cccc3ccccc23)c(=O)c2ccccc12	85*	-8	27	0	-4	4	48*	Full FLuc ctr=64*
CC[C@@H](C)[C@H](NC(=O)OC(C)(C)C)c1nnc(S(=O)(=O)Cc2cc(C)ccc2C)o1	82*	52*	66	-1	-3	-54	66*	Full FLuc ctr=3
COc1ccc(S(=O)(=O)Nc2ccc(-c3ccc4nnc(C)n4n3)cc2)c(OC)c1	71*	nt	16	-11	nt	nt	36
COC(=O)c1ccc2c(c1)N(Cc1cc(C)ccc1C)C(=O)c1ccccc1S2=O (centres undefined)	nt	nt	nt	nt	-4	nt	nt
CC1=CC(C)(C)N2C(=O)C(=O)c3cc(OC(=O)c4ccco4)cc1c32	75*	-9	-7	12	37	-17	59*	Full FLuc ctr=52*
O=C(CN1C(=O)/C(=C\c2ccc(F)cc2)Oc2ccccc21)N1CCN(c2ccccn2)CC1	79*	-2	5	-2	-2	-5	32	Full FLuc ctr=79*
